Test results reported in ChEMBL document CHEMBL1143579, “Synthesis and pharmacology of N1-substituted piperazine-2,3-dicarboxylic acid derivatives acting as NMDA receptor antagonists” (J Med Chem, 2005).

Legend:
[1] = target: Glutamate NMDA receptor; Grin1/Grin2b (Rattus norvegicus, UniProt P35439+Q00960); experiment: Inhibitory constant against (S)-glutamate and glycine evoked currents mediated by N-methyl-D-aspartate glutamate receptor NR1a/NR2B expressed in Xenopus oocytes; format: cell-based, Oocyte
Summary of the method: (§1)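 Xenopus laevis oocytes were injected with NR1a and NR2 subunit RNA (1:3 molar ratio, 15-30 ng total) and held in ND-96 at 17 °C for 1-5 days. Currents were recorded by two-microelectrode voltage clamp at a holding potential of […] in 116 mM NaCl, 2 mM KCl, 2 mM BaCl2, 5 mM HEPES, pH 7.4. The steady plateau response to bath-applied 10 µM L-glutamate plus 10 µM glycine was measured. Apparent Ki was obtained as IC50(obs)/(1 + [agonist]/EC50).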

[2] = target: Glutamate NMDA receptor; Grin1/Grin2c (Rattus norvegicus, UniProt P35439+Q00961); experiment: Inhibitory constant against (S)-glutamate and glycine evoked currents mediated by N-methyl-D-aspartate glutamate receptor NR1a/NR2C expressed in Xenopus oocytes; format: cell-based, Oocyte; summary of the method: as §1
[3] = Inhibitory constant against (S)-glutamate and glycine evoked currents mediated by N-methyl-D-aspartate glutamate receptor NR1a/NR2D expressed in Xenopus oocytes; format: cell-based, Rattus norvegicus; conditions: oocyte
Summary of the method: (§2)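 Xenopus laevis oocytes were injected with NR1a and NR2 subunit RNA (1:3 molar ratio, 15-30 ng total) and held in ND-96 at 17 °C for 1-5 days. The steady plateau response to bath-applied 10 µM L-glutamate plus 10 µM glycine was measured. Apparent Ki was obtained as IC50(obs)/(1 + [agonist]/EC50).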

[4] = target: Glutamate NMDA receptor; Grin1/Grin2a (Rattus norvegicus, UniProt P35439+Q00959); experiment: Inhibitory constant against (S)-glutamate and glycine evoked currents mediated by N-methyl-D-aspartate glutamate receptor NR1a/NR2A expressed in Xenopus oocytes; format: cell-based, Oocyte; summary of the method: as §2
Chain of Glutamate NMDA receptor; Grin1/Grin2a (Q00959 whole entry, other chains not shown): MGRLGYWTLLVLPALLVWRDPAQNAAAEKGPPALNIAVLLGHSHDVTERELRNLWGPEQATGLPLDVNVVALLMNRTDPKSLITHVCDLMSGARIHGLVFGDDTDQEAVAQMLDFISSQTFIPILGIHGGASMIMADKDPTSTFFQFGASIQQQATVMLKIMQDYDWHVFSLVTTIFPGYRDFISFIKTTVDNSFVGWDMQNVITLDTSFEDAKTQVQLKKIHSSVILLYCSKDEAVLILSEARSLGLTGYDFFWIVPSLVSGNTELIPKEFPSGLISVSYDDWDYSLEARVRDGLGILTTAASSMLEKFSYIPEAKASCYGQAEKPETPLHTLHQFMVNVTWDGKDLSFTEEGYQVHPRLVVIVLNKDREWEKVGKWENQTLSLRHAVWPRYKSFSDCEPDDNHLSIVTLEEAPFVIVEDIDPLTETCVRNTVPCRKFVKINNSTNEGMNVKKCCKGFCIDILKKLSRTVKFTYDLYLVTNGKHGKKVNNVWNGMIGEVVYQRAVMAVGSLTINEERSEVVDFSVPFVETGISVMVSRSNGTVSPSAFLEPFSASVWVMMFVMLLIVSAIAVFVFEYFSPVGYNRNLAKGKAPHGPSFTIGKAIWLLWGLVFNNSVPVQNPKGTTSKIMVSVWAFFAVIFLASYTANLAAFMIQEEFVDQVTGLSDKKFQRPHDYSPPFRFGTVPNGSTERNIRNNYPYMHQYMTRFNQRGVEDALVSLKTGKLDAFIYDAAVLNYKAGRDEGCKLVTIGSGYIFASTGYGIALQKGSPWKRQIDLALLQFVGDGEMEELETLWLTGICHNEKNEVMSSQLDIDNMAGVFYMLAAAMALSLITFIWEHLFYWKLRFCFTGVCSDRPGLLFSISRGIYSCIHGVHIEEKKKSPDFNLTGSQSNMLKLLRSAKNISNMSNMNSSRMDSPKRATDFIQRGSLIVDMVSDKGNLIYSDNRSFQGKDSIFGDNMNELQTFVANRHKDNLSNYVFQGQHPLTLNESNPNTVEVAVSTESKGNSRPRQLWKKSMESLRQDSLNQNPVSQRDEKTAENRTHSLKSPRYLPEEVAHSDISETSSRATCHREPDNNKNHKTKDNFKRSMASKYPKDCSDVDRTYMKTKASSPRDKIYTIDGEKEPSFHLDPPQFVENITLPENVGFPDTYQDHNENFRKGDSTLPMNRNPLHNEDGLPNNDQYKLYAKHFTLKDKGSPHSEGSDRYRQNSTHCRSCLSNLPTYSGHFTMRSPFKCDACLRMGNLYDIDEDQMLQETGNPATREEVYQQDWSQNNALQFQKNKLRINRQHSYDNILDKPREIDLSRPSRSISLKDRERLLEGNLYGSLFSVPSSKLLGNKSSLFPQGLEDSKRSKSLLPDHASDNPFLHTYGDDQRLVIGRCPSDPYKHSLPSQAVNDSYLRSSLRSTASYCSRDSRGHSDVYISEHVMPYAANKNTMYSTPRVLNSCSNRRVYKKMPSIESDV

Chain of Glutamate NMDA receptor; Grin1/Grin2b (Q00960 whole entry, other chains not shown): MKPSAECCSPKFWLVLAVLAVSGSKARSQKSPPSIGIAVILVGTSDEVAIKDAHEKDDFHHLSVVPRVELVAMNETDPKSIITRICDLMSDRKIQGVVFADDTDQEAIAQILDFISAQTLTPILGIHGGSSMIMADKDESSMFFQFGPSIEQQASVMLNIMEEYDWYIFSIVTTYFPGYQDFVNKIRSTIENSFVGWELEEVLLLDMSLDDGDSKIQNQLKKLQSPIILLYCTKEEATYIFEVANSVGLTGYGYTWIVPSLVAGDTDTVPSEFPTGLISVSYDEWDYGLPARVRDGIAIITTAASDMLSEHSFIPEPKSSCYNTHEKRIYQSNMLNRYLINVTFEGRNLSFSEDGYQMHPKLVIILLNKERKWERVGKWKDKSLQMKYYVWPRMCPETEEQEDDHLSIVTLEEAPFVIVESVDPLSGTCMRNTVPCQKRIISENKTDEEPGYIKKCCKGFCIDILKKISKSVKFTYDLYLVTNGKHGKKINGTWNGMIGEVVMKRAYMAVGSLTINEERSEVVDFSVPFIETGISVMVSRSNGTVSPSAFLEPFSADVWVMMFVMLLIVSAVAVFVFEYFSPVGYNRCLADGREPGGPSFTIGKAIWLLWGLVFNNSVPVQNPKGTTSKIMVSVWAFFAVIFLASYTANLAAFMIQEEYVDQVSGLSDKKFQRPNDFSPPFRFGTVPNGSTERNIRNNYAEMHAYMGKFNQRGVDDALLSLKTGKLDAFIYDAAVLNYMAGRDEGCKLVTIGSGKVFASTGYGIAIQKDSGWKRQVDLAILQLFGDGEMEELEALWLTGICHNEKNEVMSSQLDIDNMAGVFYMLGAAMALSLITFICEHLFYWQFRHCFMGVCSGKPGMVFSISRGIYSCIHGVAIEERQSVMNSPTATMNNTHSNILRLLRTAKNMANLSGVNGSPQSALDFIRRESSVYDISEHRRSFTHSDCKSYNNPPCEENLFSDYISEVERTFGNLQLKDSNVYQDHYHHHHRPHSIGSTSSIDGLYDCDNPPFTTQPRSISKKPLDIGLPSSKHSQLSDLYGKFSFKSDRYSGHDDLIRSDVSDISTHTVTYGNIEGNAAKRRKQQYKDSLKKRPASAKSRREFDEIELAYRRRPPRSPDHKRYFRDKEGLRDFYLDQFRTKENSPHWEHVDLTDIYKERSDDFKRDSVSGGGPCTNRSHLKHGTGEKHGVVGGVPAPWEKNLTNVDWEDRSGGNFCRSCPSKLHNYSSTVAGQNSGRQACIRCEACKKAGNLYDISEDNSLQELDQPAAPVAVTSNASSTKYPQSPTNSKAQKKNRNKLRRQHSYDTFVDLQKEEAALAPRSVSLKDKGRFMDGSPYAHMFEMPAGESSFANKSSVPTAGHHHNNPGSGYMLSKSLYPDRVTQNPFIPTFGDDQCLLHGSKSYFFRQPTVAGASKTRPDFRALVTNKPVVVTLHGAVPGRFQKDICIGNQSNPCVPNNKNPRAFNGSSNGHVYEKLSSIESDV
Chain of Glutamate NMDA receptor; Grin1/Grin2c (Q00961 whole entry, other chains not shown): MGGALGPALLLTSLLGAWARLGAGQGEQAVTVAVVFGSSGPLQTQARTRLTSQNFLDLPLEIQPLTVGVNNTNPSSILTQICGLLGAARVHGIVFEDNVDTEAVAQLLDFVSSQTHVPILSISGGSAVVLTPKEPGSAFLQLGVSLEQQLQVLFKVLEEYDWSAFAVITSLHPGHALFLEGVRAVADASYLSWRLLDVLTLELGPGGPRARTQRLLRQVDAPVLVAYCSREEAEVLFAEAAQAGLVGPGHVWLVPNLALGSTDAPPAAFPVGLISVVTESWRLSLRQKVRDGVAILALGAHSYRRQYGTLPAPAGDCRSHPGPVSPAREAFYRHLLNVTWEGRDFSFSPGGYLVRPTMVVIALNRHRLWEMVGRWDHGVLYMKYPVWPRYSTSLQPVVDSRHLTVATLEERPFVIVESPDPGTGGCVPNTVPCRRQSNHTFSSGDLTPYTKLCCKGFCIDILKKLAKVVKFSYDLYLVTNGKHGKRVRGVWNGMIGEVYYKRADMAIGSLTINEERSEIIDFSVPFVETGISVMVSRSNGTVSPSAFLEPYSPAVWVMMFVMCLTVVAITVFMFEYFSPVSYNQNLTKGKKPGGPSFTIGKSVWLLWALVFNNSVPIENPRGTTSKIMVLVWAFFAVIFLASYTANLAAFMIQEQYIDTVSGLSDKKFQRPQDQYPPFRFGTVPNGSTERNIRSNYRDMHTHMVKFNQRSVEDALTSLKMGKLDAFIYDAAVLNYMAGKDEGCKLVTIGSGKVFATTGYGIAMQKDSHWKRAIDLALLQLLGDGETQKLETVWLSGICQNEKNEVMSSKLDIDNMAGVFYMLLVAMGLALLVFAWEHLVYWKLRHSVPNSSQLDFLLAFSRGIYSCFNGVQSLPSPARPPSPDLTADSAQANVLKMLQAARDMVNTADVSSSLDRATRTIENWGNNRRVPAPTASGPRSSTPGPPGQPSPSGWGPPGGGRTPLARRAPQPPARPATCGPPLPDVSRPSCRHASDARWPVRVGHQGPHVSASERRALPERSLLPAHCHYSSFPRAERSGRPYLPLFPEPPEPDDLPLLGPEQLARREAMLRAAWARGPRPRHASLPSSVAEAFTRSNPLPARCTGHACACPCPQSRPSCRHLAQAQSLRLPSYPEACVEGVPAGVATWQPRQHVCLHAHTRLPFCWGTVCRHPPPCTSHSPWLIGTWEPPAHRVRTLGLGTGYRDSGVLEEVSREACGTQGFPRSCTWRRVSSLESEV

| SMILES | Ki [1] | Ki [2] | Ki [3] | Ki [4] |
| --- | --- | --- | --- | --- |
| O=C(O)[C@H]1NCCN(C(=O)c2ccc(-c3ccc(F)cc3)cc2)[C@H]1C(=O)O | 13.4 µM | 7.38 µM | 8.02 µM | 8.78 µM |
| O=C(O)[C@H]1CN(CCCP(=O)(O)O)CCN1 | 0.27 µM | 0.63 µM | 1.99 µM | 0.041 µM |
| O=C(O)[C@H]1NCCN(C(=O)c2ccc3c(c2)Cc2ccccc2-3)[C@H]1C(=O)O | 3.25 µM | 1.17 µM | 2.17 µM | – |
| C[C@H](NC(c1cccc2nc(O)c(O)nc12)P(=O)(O)O)c1ccc(Br)cc1 (stereo partly specified) | 0.067 µM | 0.0116 µM | 0.037 µM | 0.0054 µM |
| O=C(O)[C@H]1NCCN(C(=O)c2ccc3ccccc3c2)[C@H]1C(=O)O | 18.2 µM | 3.89 µM | – | – |
| N[C@H](CCCP(=O)(O)O)C(=O)O | 0.46 µM | 1.64 µM | 3.71 µM | 0.28 µM |
| O=C(O)[C@H]1NCCN(C(=O)c2ccc3c(c2)CCc2cc(Br)ccc2-3)[C@H]1C(=O)O | 2.15 µM | 0.66 µM | 1.03 µM | 3.88 µM |
| O=C(O)[C@H]1NCCN(C(=O)c2ccc(-c3ccccc3Br)cc2)[C@H]1C(=O)O | 22.1 µM | 8.49 µM | 12.9 µM | 42.9 µM |
| O=C(O)[C@H]1NCCN(C(=O)/C=C/c2ccc3ccccc3c2)[C@H]1C(=O)O | 0.3 µM | 0.85 µM | 1.94 µM | 0.84 µM |
| O=C(O)[C@H]1NCCN(C(=O)c2ccc(-c3ccccc3)cc2)[C@H]1C(=O)O | 5.01 µM | 8.98 µM | 4.29 µM | 15.8 µM |
| O=C(O)[C@H]1NCCN(S(=O)(=O)c2ccc(-c3ccccc3)cc2)[C@H]1C(=O)O | 16.2 µM | 8.67 µM | 10.9 µM | 13.6 µM |
| O=C(O)[C@H]1NCCN(C(=O)c2ccc3c(c2)CCc2ccccc2-3)[C@H]1C(=O)O | 0.76 µM | 0.29 µM | 0.57 µM | 1.54 µM |
| O=C1c2ccccc2-c2ccc(C(=O)N3CCN[C@H](C(=O)O)[C@@H]3C(=O)O)cc21 | 9.36 µM | 4.42 µM | 6.45 µM | 7.97 µM |
| O=C(O)[C@H]1NCCN(C(=O)/C=C/c2ccccc2)[C@H]1C(=O)O | 18 µM | 27 µM | 59.7 µM | 13.2 µM |
| O=C(O)[C@H]1NCCN(C(=O)c2ccc3c(ccc4ccccc43)c2)[C@H]1C(=O)O | 0.31 µM | 0.096 µM | 0.125 µM | 0.55 µM |
| N[C@H](CCCCCP(=O)(O)O)C(=O)O | 4.14 µM | 6.42 µM | 17.1 µM | 0.49 µM |
| O=C(O)[C@H]1NCCN(C(=O)c2ccccc2)[C@H]1C(=O)O | > 100 µM | > 100 µM | > 100 µM | > 100 µM |
| O=C(O)[C@H]1NCCN(C(=O)c2ccc3ccc4ccccc4c3c2)[C@H]1C(=O)O | 19.3 µM | 4.22 µM | 2.78 µM | 14.2 µM |
| O=C(O)[C@H]1NCCN(Cc2ccc3c(ccc4ccccc43)c2)[C@H]1C(=O)O | 10.2 µM | 2.67 µM | 3.18 µM | 11.2 µM |
| O=C(O)[C@H]1NCCN(C(=O)c2ccc3c(ccc4cc(Br)ccc43)c2)[C@H]1C(=O)O | 0.25 µM | 0.0994 µM | 0.15 µM | 0.32 µM |
| O=C(O)[C@@H]1NCCN(C(=O)c2ccc3c(ccc4ccccc43)c2)[C@H]1C(=O)O | 9.08 µM | 4.88 µM | 6.03 µM | 10.5 µM |
